# Calls of active or inactive are those of the source. The calls are words filed in the database; no cut-off is given here.
# Assays:
# NCI-H460 [1] = experiment: Antitumor activity against human CDDP-resistant NCI-H460 cells xenografted in Balb/c mouse assessed as slight decrease in tumor growth at 40 mg/kg/day i.p; assay type: functional, organism-based; settings: Lung, route ip
# Outline: (§1)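 Male BALB/c mice aged 7–8 weeks received NCI-H460/CDDP cells (5 × 10^6 in 100 μl PBS) subcutaneously into the right flank. At a mean tumor volume of 100 mm3, mice were randomized (n = 6 per group) to saline, inhibitor 40 mg/kg once daily i.p., CDDP 4.0 mg/kg every 3 days i.p., or the combination. Tumor growth was followed for 2 weeks.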
# Mus musculus [2] = experiment: Downregulation of p53K370me protein expression in Balb/c mouse tumor xenografted with CDDP-resistant NCI-H460 cells at 40 mg/kg/day ip by Western blot analysis; assay type: functional, organism-based
# Outline: (§2)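 Excised tumors came from NCI-H460/CDDP flank xenografts in male BALB/c mice (saline, inhibitor 40 mg/kg daily i.p., CDDP 4.0 mg/kg every 3 days i.p., or the combination; 2 weeks). They were stored at −80°C. Protein extracts were run on 10–15% SDS-PAGE, transferred to PVDF, probed with primary and HRP secondary antibodies, detected by ECL and normalized to β-actin.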
# NCI-H460 [3] = experiment: Antitumor activity against human CDDP-resistant NCI-H460 cells xenografted in Balb/c mouse assessed as inhibition of tumor growth at 40 mg/kg/day i.p in presence of cisplatin; assay type: functional, organism-based; settings: Lung, route ip; outline: as §1
# Mus musculus [4] = experiment: Downregulation of p53K370me protein expression in Balb/c mouse tumor xenografted with CDDP-resistant NCI-H460 cells at 40 mg/kg/day ip by Western blot analysis in presence of cisplatin; assay type: functional, organism-based; outline: as §2
# A549 [5] = experiment: Cytotoxicity against human A549 cells assessed as inhibition of cell growth measured after 48 hrs by MTT assay; assay type: functional, cell-based; settings: Lung
# Outline: (§3)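 Cells were grown in RPMI-1640 with 10% FBS, seeded at 1 × 10^5 cells/ml, left overnight and treated with a range of concentrations for 48 h. MTT (2.5 mg/ml in PBS) was added for 4 h at 37°C. Plates were centrifuged, the medium removed and the formazan dissolved in DMSO. OD was read at 570 nm.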
# NCI-H460 [6] = experiment: Cytotoxicity against human NCI-H460 cells assessed as inhibition of cell growth measured after 48 hrs by MTT assay; assay type: functional, cell-based; settings: Lung; outline: as §3
# NCI-H460 [7] = experiment: Potentiation of CDDP-induced apoptosis in human NCI-H460 cells assessed as viable cells at 2 uM measured after 48 hrs by annexin-V/PI staining based flow cytometry; assay type: functional; settings: NCI-H460, Lung, read-out: Activity
# NCI-H460 [8] = experiment: Potentiation of CDDP-induced apoptosis in human CDDP-resistant NCI-H460 cells assessed as early apoptotic cells at 2 uM measured after 48 hrs by annexin-V/PI staining based flow cytometry; assay type: functional, Lung
# NCI-H460 [9] = experiment: Potentiation of CDDP-induced apoptosis in human CDDP-resistant NCI-H460 cells assessed as necrotic cells at 2 uM measured after 48 hrs by annexin-V/PI staining based flow cytometry; assay type: functional, Lung
# NCI-H460 [10] = experiment: Potentiation of VCR-induced cytotoxicity in human NCI-H460 cells assessed as cell viability at 2 uM measured after 48 hrs by MTT assay; assay type: functional, cell-based; settings: Lung
# NCI-H460 [11] = experiment: Potentiation of Taxol-induced cytotoxicity in human NCI-H460 cells assessed as cell viability at 2 uM measured after 48 hrs by MTT assay; assay type: functional, cell-based; settings: Lung
# NCI-H460 [12] = experiment: Induction of apoptosis in human CDDP-resistant NCI-H460 cells assessed as viable cells at 10 uM after 48 hrs by annexin-V/PI staining based flow cytometry (reference value: 95.44%); assay type: functional; settings: NCI-H460, Lung, read-out: Activity
# NCI-H460 [13] = experiment: Induction of apoptosis in human CDDP-resistant NCI-H460 cells assessed as necrotic cells at 10 uM after 48 hrs by annexin-V/PI staining based flow cytometry (reference value: 0.03%); assay type: functional, Lung
# NCI-H460 [14] = experiment: Potentiation of CDDP-induced apoptosis in human NCI-H460 cells assessed as necrotic cells at 2 uM measured after 48 hrs by annexin-V/PI staining based flow cytometry; assay type: functional, Lung
# NCI-H460 [15] = experiment: Potentiation of CDDP-induced apoptosis in human CDDP-resistant NCI-H460 cells assessed as viable cells at 2 uM measured after 48 hrs by annexin-V/PI staining based flow cytometry; assay type: functional; settings: NCI-H460, Lung, read-out: Activity
# NCI-H460 [16] = experiment: Induction of apoptosis in human CDDP-resistant NCI-H460 cells assessed as early apoptotic cells at 10 uM after 48 hrs by annexin-V/PI staining based flow cytometry (reference value: 0.03%); assay type: functional, Lung
# NCI-H460 [17] = experiment: Induction of apoptosis in human NCI-H460 cells assessed as late apoptotic cells at 10 uM after 48 hrs by annexin-V/PI staining based flow cytometry (reference value: 0.02%); assay type: functional, Lung
# NCI-H460 [18] = experiment: Potentiation of CDDP-induced apoptosis in human NCI-H460 cells assessed as late apoptotic cells at 2 uM measured after 48 hrs by annexin-V/PI staining based flow cytometry; assay type: functional, Lung
# NCI-H460 [19] = experiment: Induction of apoptosis in human NCI-H460 cells assessed as early apoptotic cells at 10 uM after 48 hrs by annexin-V/PI staining based flow cytometry (reference value: 0.02%); assay type: functional, Lung
# NCI-H460 [20] = experiment: Potentiation of CDDP-induced apoptosis in human CDDP-resistant NCI-H460 cells assessed as late apoptotic cells at 2 uM measured after 48 hrs by annexin-V/PI staining based flow cytometry; assay type: functional, Lung
# NCI-H460 [21] = experiment: Induction of apoptosis in human CDDP-resistant NCI-H460 cells assessed as late apoptotic cells at 10 uM after 48 hrs by annexin-V/PI staining based flow cytometry (reference value: 0.03%); assay type: functional, Lung
# A549 [22] = experiment: Potentiation of VCR-induced cytotoxicity in human A549 cells assessed as cell viability at 2 uM measured after 48 hrs by MTT assay; assay type: functional, cell-based; settings: Lung
# NCI-H460 [23] = experiment: Induction of apoptosis in human NCI-H460 cells assessed as viable cells at 10 uM after 48 hrs by annexin-V/PI staining based flow cytometry (reference value: 98.42%); assay type: functional; settings: NCI-H460, Lung, read-out: Activity
# A549 [24] = experiment: Potentiation of Taxol-induced cytotoxicity in human A549 cells assessed as cell viability at 2 uM measured after 48 hrs by MTT assay; assay type: functional, cell-based; settings: Lung
# NCI-H460 [25] = experiment: Induction of apoptosis in human NCI-H460 cells assessed as necrotic cells at 10 uM after 48 hrs by annexin-V/PI staining based flow cytometry (reference value: 1.53%); assay type: functional, Lung
# NCI-H460 [26] = experiment: Potentiation of CDDP-induced apoptosis in human NCI-H460 cells assessed as early apoptotic cells at 2 uM measured after 48 hrs by annexin-V/PI staining based flow cytometry; assay type: functional, Lung
smiles,measurement,setting,value
O=C1COc2c(CCNCCN(C(=O)CCNCCc3ccc(Cl)c(Cl)c3)C3CCCCC3)ccc(O)c2N1,Activity,NCI-H460 [1],Active
same,inhibition,Mus musculus [2],Active
same,Activity,NCI-H460 [3],Active
same,inhibition,Mus musculus [4],Active
CCC1=C[C@@H]2CN(C1)Cc1c([nH]c3ccccc13)[C@@](C(=O)OC)(c1cc3c(cc1OC)N(C)[C@H]1[C@@](O)(C(=O)OC)[C@H](OC(C)=O)[C@]4(CC)C=CCN5CC[C@]31[C@@H]54)C2,Activity,A549 [5],Dose-Dependent Effect
same,Activity,NCI-H460 [6],Dose-Dependent Effect
CC(=O)O[C@H]1C(=O)[C@@]2(C)[C@H]([C@H](OC(=O)c3ccccc3)[C@]3(O)C[C@H](OC(=O)[C@H](O)[C@@H](NC(=O)c4ccccc4)c4ccccc4)C(C)=C1C3(C)C)[C@]1(OC(C)=O)CO[C@@H]1C[C@@H]2O,Activity,A549 [5],Dose-Dependent Effect
same,Activity,NCI-H460 [6],Dose-Dependent Effect
CC[C@]1(O)C[C@H]2CN(CCc3c([nH]c4ccccc34)[C@@](C(=O)OC)(c3cc4c(cc3OC)N(C=O)[C@H]3[C@@](O)(C(=O)OC)[C@H](OC(C)=O)[C@]5(CC)C=CCN6CC[C@]43[C@@H]65)C2)C1,Activity,A549 [5],Dose-Dependent Effect
same,Activity,NCI-H460 [6],Dose-Dependent Effect
CCN(C(=O)CO)[C@H]1CN(/C(=N\C#N)Nc2cccc(OC(F)F)c2)N=C1c1ccc(Cl)c(Cl)c1,viability at 2 µM,NCI-H460 [7],0.5%
same,Activity,NCI-H460 [8],5.21%
same,Activity,NCI-H460 [9],19.75%
same,Activity,NCI-H460 [10],inactive
same,Activity,NCI-H460 [11],inactive
same,viability at 10 µM,NCI-H460 [12],85.2%
same,Activity,NCI-H460 [13],4.72%
same,Activity,NCI-H460 [14],0.04%
same,viability at 2 µM,NCI-H460 [15],8.94%
same,Activity,NCI-H460 [16],1.53%
same,Activity,NCI-H460 [17],0.26%
same,Activity,NCI-H460 [18],84.74%
same,Activity,NCI-H460 [19],0.03%
same,Activity,NCI-H460 [20],66.1%
same,Activity,NCI-H460 [21],7.55%
same,Activity,A549 [22],inactive
same,viability at 10 µM,NCI-H460 [23],97.6%
same,Activity,A549 [24],inactive
same,Activity,NCI-H460 [25],2.08%
same,Activity,NCI-H460 [26],14.7%
